The target in data set [1] is T1, Toxin B (Clostridioides difficile, UniProt P18177). Kind of data set: Inhibition of Clostridium difficile toxin B […] CHO cells assessed as reduction in caspase 3/7 activation pre-incubated for 1 hr before TcdB addition by luminescence based assay. Type of data set: cell-based.
Data set [2] in a line: Metabolic stability in mouse plasma assessed as parent compound remaining after 2 hrs. It counts as ADME, cell-free. In short, it runs like this:
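Compound incubated in mouse plasma for 2 h. Parent compound remaining was measured, and the carboxylic acid hydrolysis product was also monitored.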

Data set [3] in a line: Metabolic stability in mouse liver microsomes assessed as parent compound remaining after 15 mins. It counts as ADME, Microsome. The note with it: read-out: Stability.
Data set [4] has as its target T1, Toxin B. Kind of data set: Inhibition of C-terminal 6-His tagged recombinant Clostridium difficile toxin B glucosyltransferase domain assessed as reduction in UDP-glucose hydrolysis activity using UDP-glucose substrate and ADP Alexa633 tracer incubated for 3 hrs by fluorescence polarization assay.
Data set [5] in a line: Metabolic stability in human liver microsomes assessed as parent compound remaining after 15 mins. It counts as ADME, Microsome. The following applies: read-out: Stability.
The next data set deals with Toxin A (Clostridioides difficile, UniProt P16154). As to the kind of experiment: Inhibition of Clostridium difficile toxin A […] CHO cells assessed as reduction in caspase 3/7 activation pre-incubated for 1 hr before TcdA addition by luminescence based assay. It counts as cell-based.
Data set [6] is described as follows: AUC(infinity) in hamster at 10 mg/kg, po. The note with it: cricetinae, in vivo. Type of data set: ADME, organism-based. The arrangement: dose 10 mg/kg, time infinity, route oral.
Data set [7] can be described thus: AUC (0 to infinity) in CD-1 mouse at 1 mg/kg, iv. More on the design: dose 1 mg/kg, time infinity, route intravenous. The note with it: in vivo. Type of data set: ADME, organism-based. In a few lines:
(§1)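 CD-1 mice, single dose. The i.v. dose was 1 mg/kg in 40% PEG400/5% ethanol/55% water (v/v/v). The p.o. dose was 10 mg/kg in 20% PEG400/80% (0.5% (w/v) CMC with 0.25% (v/v) Tween 80) (v/v). Plasma samples were analysed to derive Cl, T1/2, Vz, AUC0-inf, Cmax, Tmax and oral bioavailability F.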

The nature of data set [8]: Apparent volume of distribution during terminal phase in CD-1 mouse at 1 mg/kg, iv. It counts as ADME, organism-based. The note with it: in vivo. In short, it runs like this: as §1
Data set [9] is described as follows: Elimination half life in hamster at 10 mg/kg, po. It counts as ADME, organism-based. The following applies: cricetinae, in vivo, read-out: beta t1/2 (converted).
The nature of data set [10]: Cmax in CD-1 mouse at 1 mg/kg, iv. The note with it: in vivo. It counts as ADME, organism-based. The arrangement: dose 1 mg/kg, route intravenous. In a few lines: as §1
Data set [11] can be described thus: Elimination half life in CD-1 mouse at 1 mg/kg, iv. It counts as ADME, organism-based. The note with it: in vivo, read-out: beta t1/2 (converted). In a few lines: as §1
The nature of data set [12]: Clearance in CD-1 mouse at 1 mg/kg, iv. The note with it: in vivo. It counts as ADME, organism-based. In short, it runs like this: as §1
The nature of data set [13]: Oral bioavailability in CD-1 mouse at 10 mg/kg. Type of data set: ADME, organism-based. The following applies: in vivo. In short, it runs like this: as §1
Data set [14] in a line: Tmax in hamster at 10 mg/kg, po. It counts as ADME, organism-based. The note with it: cricetinae, in vivo.
A short description of data set [15]: Cmax in hamster at 10 mg/kg, po. It counts as ADME, organism-based. The arrangement: dose 10 mg/kg, route oral. The note with it: cricetinae, in vivo.
The nature of data set [16]: Tmax in CD-1 mouse at 10 mg/kg, po. It counts as ADME, organism-based. The following applies: in vivo. In short, it runs like this: as §1
Data set [17] concerns Clostridioides difficile. Kind of data set: Antibacterial activity against Clostridium difficile infected hamster assessed as host survival at 50 mg/kg, po bid treated for 7 days (reference value: 2.3 days). Type of data set: functional.
Data set [18] can be described thus: AUC (0 to infinity) in CD-1 mouse at 10 mg/kg, po. Type of data set: ADME, organism-based. More on the design: dose 10 mg/kg, time infinity, route oral. The note with it: in vivo. In a few lines: as §1
The nature of data set [19]: Cmax in CD-1 mouse at 10 mg/kg, po. It counts as ADME, organism-based. The arrangement: dose 10 mg/kg, route oral. The following applies: in vivo. In short, it runs like this: as §1
The nature of data set [20]: Apparent oral clearance in hamster at 10 mg/kg, po. Type of data set: ADME, organism-based. The note with it: cricetinae, in vivo.
The subject of data set [21] is Clostridioides difficile. As to the kind of experiment: Antibacterial activity against Clostridium difficile infected hamster assessed as host survival at 5 mg/kg, po bid treated for 7 days (reference value: 2.3 days). Type of data set: functional.

The record followed here is ChEMBL document CHEMBL4325886, “Synthesis and SAR studies of novel benzodiazepinedione-based inhibitors of Clostridium difficile (C. difficile) toxin B (TcdB)” (Bioorg Med Chem Lett, 2018).

Some results are limits rather than exact numbers.

Sequence of Toxin A (P16154 whole entry): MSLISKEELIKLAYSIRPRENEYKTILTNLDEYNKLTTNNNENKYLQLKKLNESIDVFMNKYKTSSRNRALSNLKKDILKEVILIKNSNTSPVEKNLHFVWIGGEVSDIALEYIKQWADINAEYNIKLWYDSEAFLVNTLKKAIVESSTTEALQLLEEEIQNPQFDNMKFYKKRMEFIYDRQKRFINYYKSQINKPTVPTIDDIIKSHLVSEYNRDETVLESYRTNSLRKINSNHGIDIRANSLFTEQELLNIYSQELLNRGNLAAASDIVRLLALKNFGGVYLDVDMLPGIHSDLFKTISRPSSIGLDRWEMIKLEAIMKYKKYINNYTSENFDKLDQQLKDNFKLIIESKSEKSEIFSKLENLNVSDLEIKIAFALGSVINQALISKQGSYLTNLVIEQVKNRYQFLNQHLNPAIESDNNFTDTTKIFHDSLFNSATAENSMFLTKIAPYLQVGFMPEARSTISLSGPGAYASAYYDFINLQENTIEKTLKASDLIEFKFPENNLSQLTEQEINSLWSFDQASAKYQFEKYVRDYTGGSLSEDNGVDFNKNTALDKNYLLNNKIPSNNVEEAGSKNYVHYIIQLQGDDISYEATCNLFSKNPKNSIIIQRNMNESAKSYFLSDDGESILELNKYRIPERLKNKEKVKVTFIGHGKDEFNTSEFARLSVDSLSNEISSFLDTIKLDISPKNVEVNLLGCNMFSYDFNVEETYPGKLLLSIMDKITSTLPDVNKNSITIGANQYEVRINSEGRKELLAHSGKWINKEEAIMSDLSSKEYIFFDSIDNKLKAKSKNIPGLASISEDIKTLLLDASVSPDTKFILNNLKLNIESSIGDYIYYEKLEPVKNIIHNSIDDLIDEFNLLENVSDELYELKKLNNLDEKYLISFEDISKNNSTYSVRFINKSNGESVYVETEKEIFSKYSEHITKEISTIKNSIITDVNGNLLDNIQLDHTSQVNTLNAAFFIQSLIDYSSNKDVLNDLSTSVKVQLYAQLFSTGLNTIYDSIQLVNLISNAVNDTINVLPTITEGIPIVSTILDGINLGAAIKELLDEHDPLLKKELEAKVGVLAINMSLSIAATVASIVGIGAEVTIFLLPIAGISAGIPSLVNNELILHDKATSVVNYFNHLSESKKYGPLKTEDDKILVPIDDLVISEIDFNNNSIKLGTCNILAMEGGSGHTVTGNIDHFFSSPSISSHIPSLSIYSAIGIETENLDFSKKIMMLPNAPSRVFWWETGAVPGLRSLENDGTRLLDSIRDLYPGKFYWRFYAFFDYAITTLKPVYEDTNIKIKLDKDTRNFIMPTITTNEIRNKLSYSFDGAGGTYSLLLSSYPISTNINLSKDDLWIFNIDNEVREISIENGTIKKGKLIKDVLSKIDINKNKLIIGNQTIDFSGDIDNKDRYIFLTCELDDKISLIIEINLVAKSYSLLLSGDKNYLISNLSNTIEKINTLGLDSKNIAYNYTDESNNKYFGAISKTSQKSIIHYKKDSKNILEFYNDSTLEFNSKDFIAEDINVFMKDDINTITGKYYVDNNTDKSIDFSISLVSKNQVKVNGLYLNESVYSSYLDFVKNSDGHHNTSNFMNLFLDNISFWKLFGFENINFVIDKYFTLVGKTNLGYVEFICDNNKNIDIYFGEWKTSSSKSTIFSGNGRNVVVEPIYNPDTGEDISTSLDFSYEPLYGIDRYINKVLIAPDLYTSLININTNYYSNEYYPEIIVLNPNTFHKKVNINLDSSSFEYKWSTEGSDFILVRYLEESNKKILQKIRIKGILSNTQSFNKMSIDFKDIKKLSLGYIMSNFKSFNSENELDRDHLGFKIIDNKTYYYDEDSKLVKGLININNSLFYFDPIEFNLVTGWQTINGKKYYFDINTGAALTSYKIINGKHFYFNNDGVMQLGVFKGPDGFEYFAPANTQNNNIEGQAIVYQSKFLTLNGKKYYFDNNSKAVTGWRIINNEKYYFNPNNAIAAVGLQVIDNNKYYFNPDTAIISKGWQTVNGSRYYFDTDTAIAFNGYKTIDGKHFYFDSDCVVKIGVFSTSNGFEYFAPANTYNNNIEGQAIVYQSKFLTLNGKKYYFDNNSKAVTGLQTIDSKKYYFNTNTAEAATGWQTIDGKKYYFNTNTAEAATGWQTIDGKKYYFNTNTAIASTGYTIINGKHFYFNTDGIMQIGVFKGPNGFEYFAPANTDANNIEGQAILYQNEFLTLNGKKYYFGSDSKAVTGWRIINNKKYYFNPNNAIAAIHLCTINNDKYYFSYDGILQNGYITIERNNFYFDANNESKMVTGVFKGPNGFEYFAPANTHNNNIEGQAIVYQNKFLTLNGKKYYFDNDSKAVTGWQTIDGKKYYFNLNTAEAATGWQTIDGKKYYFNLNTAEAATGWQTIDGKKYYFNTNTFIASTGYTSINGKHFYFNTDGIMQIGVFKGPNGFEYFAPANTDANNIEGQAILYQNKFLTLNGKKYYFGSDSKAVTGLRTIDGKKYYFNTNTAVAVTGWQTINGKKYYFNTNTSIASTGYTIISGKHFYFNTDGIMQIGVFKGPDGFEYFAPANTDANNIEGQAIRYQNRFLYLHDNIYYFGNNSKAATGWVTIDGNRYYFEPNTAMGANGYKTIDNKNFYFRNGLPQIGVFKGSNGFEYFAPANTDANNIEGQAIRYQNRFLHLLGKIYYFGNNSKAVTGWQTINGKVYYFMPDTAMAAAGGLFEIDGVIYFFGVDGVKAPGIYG
T1 sequence (P18177 whole entry): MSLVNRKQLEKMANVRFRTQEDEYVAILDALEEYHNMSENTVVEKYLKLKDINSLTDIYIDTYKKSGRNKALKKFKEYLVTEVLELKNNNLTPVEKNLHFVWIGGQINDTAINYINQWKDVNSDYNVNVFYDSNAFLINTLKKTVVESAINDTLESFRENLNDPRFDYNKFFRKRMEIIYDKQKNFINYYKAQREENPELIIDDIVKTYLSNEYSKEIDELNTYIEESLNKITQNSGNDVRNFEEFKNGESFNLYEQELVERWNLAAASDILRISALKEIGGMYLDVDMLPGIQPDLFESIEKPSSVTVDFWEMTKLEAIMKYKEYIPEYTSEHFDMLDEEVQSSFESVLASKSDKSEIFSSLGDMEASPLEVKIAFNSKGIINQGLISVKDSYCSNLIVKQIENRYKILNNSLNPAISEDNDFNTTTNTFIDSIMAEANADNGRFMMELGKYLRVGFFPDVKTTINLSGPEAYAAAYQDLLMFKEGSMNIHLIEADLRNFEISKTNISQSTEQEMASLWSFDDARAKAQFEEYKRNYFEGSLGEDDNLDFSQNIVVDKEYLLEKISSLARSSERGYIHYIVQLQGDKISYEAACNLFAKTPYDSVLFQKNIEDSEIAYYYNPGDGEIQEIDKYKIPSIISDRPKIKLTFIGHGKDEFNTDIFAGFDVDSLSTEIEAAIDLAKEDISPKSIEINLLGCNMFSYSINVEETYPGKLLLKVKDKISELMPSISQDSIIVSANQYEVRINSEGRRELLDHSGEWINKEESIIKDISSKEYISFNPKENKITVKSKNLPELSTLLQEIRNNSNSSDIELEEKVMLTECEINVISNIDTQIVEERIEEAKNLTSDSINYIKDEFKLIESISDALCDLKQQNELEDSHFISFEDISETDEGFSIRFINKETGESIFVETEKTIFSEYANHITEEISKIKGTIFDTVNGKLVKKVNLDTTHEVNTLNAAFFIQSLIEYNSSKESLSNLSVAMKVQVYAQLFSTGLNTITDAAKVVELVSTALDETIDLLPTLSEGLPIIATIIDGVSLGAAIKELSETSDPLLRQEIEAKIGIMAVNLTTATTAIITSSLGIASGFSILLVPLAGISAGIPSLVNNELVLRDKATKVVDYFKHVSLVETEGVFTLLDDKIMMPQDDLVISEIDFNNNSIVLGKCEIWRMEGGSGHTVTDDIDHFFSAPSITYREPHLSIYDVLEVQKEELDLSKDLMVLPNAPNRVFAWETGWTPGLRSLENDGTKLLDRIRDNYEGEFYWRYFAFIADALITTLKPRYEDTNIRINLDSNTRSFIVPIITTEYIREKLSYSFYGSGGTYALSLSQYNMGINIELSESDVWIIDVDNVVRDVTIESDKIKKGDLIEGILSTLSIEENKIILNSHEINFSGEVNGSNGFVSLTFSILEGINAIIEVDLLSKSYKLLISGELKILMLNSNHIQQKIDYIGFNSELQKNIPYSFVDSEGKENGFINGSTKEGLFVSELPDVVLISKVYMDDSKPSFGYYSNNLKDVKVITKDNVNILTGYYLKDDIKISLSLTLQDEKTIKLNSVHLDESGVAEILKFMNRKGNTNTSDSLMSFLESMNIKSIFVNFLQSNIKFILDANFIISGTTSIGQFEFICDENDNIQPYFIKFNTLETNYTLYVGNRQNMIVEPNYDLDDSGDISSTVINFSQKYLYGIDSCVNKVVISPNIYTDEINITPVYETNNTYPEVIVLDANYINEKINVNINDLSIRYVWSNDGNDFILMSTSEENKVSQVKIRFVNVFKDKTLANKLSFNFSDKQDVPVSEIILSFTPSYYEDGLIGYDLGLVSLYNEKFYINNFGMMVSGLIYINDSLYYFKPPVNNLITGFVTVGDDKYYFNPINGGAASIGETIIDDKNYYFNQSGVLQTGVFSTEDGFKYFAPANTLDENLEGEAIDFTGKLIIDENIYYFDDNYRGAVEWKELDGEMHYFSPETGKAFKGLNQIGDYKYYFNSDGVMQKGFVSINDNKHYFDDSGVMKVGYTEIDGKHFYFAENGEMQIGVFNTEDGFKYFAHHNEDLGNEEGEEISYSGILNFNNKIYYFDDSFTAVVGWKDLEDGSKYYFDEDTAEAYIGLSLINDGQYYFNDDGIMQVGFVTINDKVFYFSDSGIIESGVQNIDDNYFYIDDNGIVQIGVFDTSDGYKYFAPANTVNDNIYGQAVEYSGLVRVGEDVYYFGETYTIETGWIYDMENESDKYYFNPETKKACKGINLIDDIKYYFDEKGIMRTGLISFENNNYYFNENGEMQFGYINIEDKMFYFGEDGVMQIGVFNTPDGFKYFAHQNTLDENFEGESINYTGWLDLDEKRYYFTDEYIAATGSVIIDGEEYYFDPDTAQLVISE

In the case of `COc1cnc(NC(=O)c2ccc(CN3C(=O)c4ccc(Cl)cc4NC(=O)[C@H]3Cc3ccccn3)cc2)nc1`, the 50% inhibitory concentration (IC50) at Toxin B [1] worked out at 3 nM. Besides, the Stability entry in [2] (2 h) is listed as “Unstable”.
Regarding `O=C(c1ccc(CN2C(=O)c3ccc(Cl)cc3NC(=O)[C@H]2Cc2ccccn2)cc1)c1c[nH]c2cccnc12`, the IC50 at Toxin B [1] was 1800 nM; on Toxin B [4], 2 nM; at Toxin A, 18000 nM. Besides, the remaining at 0.25 h in data set [3] came out at 93%; in data set [5] it was 87%.
Consider `Cn1cc(C(=O)c2ccc(CN3C(=O)c4ccc(Cl)cc4NC(=O)[C@H]3Cc3ccccn3)cc2)c2ncccc21`, for which the IC50 on Toxin B [1] was found to be 330 nM; at Toxin B [4] it was 6 nM; at Toxin A it was 5300 nM. In addition, the remaining at 0.25 h in data set [3] was determined as 76%; in data set [5], 67%.
In the case of `COc1ccc(NC(=O)c2ccc(CN3C(=O)c4ccc(Cl)cc4NC(=O)[C@H]3Cc3ccccn3)cc2Cl)nc1`, the values for the IC50 at Toxin B [1], on Toxin B [4] and on Toxin A were 61 nM, 5 nM and 760 nM, respectively. The remaining at 0.25 h in [3] worked out at 71%; in [5] it was 100%. Moreover, the remaining at 2 h in data set [2] (read-out: Stability) is 100%.
As to `O=C(c1ccc(CN2C(=O)c3ccc(Cl)cc3NC(=O)[C@H]2Cc2ccccn2)cc1)c1cccn2ccnc12`, the IC50 on Toxin B [1] came out at 660 nM; at Toxin B [4], 8 nM; at Toxin A it was 8100 nM. Further, the remaining at 0.25 h is 27% in data set [3] and 44% in data set [5].
Consider `O=C(Nc1ccc(C(F)(F)F)cn1)c1ccc(CN2C(=O)c3ccc(Cl)cc3NC(=O)[C@H]2Cc2ccccn2)cc1Cl`, for which the AUC(0-inf) came to 21500 ng·h/mL in data set [6], 592 ng·h/mL in data set [7] and 9420 ng·h/mL in data set [18]. For the same molecule, the IC50 worked out at 250 nM at Toxin B [1], 18 nM at Toxin B [4] and 6300 nM on Toxin A. In addition, in data set [8], the Vz/F stood at 6.2 L/kg. Further, the half-life was 10 h in [9] and 2.6 h in [11]. In addition, the peak concentration (Cmax) in data set [10] stood at 312 ng/mL; in [15], 2750 ng/mL; in data set [19], 1530 ng/mL. The remaining at 0.25 h in data set [3] was 92%; in [5], 94%. Besides, the clearance in data set [12] is 28 mL/min/kg. Besides, the F in data set [13] is reported as 159%. In addition, the time of peak concentration (Tmax) in data set [14] and in data set [16] was 0.25 h throughout. In addition, the MST in the data set on Clostridioides difficile [17] was determined as 12.3 days. Moreover, the CL/F in data set [20] turned out to be 7.8 mL/min/kg.
On to `Cn1cnc(C(=O)c2ccc(CN3C(=O)c4ccc(Cl)cc4NC(=O)[C@H]3Cc3ccccn3)cc2)c1`, for which the results for the IC50 at Toxin B [1], at Toxin B [4] and on Toxin A were above 100000 nM, 230 nM and above 100000 nM, respectively. Also, the remaining at 0.25 h in data set [3] came to 16%; in [5], 44%.
Regarding `Cc1ccc(NC(=O)c2ccc(CN3C(=O)c4ccc(Cl)cc4NC(=O)[C@H]3Cc3ccccn3)cc2Cl)nc1`, the figures for the 50% inhibitory concentration (IC50) on Toxin B [1], on Toxin B [4] and at Toxin A were 24 nM, 5 nM and 580 nM, respectively. Further, the remaining at 0.25 h in data set [3] and in [5] was 57% in each case.
In the case of `CN[C@H](CC(C)C)C(=O)N[C@H]1C(=O)N[C@@H](CC(N)=O)C(=O)N[C@H]2C(=O)N[C@H]3C(=O)N[C@H](C(=O)N[C@H](C(=O)O)c4cc(O)cc(O)c4-c4cc3ccc4O)[C@H](O)c3ccc(c(Cl)c3)Oc3cc2cc(c3O[C@@H]2O[C@H](CO)[C@@H](O)[C@H](O)[C@H]2O[C@H]2C[C@](C)(N)[C@H](O)[C@H](C)O2)Oc2ccc(cc2Cl)[C@H]1O` [VANCOMYCIN], the MST in the data set on Clostridioides difficile [21] is 12 days.
